Assay results from ChEMBL document CHEMBL2380211, “Conformational restriction in a series of GPR119 agonists: differences in pharmacology between mouse and human” (Bioorg Med Chem Lett, 2013).
Converted amounts (≈) assume the structure as drawn.

What was measured:
[1] = target: T1, Glucose-dependent insulinotropic receptor (Mus musculus, UniProt Q7TQP3); test: Agonist activity at mouse GPR119 overexpressed in HEK293S cells assessed as change in cAMP level after 45 mins by HTRF assay; format: functional, cell-based
T1 sequence (Q7TQP3 whole entry): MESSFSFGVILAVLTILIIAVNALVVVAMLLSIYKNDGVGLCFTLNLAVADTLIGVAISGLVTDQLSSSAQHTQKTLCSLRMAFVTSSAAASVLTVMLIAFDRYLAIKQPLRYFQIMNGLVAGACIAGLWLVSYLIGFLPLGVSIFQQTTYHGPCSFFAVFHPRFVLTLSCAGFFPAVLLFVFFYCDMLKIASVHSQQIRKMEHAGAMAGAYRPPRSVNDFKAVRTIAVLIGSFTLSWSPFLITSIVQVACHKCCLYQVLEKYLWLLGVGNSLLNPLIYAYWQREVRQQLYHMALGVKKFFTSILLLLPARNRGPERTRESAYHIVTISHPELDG

[2] = target: T2, Glucose-dependent insulinotropic receptor (Homo sapiens, UniProt Q8TDV5); test: Agonist activity at human GPR119 overexpressed in HEK293S cells assessed as change in cAMP level after 45 mins by HTRF assay; format: functional, cell-based
T2 sequence (Q8TDV5 whole entry): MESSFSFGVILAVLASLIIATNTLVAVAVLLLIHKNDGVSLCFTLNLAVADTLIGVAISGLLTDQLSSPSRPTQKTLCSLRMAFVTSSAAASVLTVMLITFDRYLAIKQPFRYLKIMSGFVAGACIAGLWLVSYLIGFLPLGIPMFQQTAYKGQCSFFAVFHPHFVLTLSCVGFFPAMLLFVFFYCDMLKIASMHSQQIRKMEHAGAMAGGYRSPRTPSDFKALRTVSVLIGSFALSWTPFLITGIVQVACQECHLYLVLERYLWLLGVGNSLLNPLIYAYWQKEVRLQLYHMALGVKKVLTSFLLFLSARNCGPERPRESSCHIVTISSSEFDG

[3] = target: T1, Glucose-dependent insulinotropic receptor; test: Displacement of [3H]-N-(2-fluoro-4-methylsulfonyl-phenyl)-6-[4-(3-isopropyl-1,2,4-oxadiazol-5-yl)-1-piperidyl]-5-nitro-pyrimidin-4-amine from mouse GPR119 overexpressed in baculovirus infected Sf21 cell membranes after 120 mins by scintillation counting analysis
[4] = target: T2, Glucose-dependent insulinotropic receptor; test: Displacement of [3H]-N-(2-fluoro-4-methylsulfonyl-phenyl)-6-[4-(3-isopropyl-1,2,4-oxadiazol-5-yl)-1-piperidyl]-5-nitro-pyrimidin-4-amine from human GPR119 overexpressed in baculovirus infected Sf21 cell membranes after 120 mins by scintillation counting analysis
[5] = target: T3, Cytochrome P450 1A2 (Homo sapiens, UniProt P05177); test: Inhibition of CYP1A2 (unknown origin); format: ADME
T3 sequence (P05177 whole entry): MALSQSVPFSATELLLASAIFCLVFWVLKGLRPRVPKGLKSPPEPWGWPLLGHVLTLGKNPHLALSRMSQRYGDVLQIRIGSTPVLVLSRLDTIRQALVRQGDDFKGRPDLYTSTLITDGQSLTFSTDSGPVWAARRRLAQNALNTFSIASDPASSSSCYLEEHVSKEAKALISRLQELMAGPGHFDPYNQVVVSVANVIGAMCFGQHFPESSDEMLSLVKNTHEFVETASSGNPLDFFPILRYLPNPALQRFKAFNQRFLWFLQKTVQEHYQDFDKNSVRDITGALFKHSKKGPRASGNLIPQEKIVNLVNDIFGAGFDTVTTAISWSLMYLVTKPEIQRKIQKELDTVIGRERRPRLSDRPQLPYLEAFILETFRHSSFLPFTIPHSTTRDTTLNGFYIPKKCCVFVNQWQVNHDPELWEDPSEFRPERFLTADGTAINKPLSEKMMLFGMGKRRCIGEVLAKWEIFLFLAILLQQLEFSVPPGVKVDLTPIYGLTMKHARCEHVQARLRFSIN

[6] = Apparent permeability from apical to basolateral side in MDCK cells at 10 uM; format: ADME, cell-based, Canis lupus familiaris; conditions: dog
Method in brief: (§1)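 Compound incubated at 10 µM with cultured MDCK epithelial cells. Apparent permeability measured in both directions, A-B and B-A.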

[7] = Aqueous solubility of the compound in phosphate buffer at pH 7.4 at 25 degC after 24 hrs by LC-UV analysis; format: physicochemical
[8] = Fraction unbound in rat plasma by equilibrium dialysis method; format: ADME, cell-free
[9] = Fraction unbound in mouse plasma by equilibrium dialysis method; format: ADME, cell-free
[10] = 1-octanol-aqueous phosphate buffer distribution coefficient, log D of the compound at pH 7.4 after 30 mins by shake-flask method; format: physicochemical
Method in brief: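 Partition of compound between 1-octanol and aqueous phosphate buffer, pH 7.4.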

[11] = test system: Mus musculus; test: Antidiabetic activity in C57BL6/JAX mouse assessed as reduction in blood glucose AUC at 50 mg/kg administered 30 mins prior to glucose challenge measured up to 90 mins by OGTT relative to control; format: functional; parameters: scale not given: the % may be the effect or the level left
Method in brief: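 C57BL6/JAX mice given compound at 50 mg/kg, 30 min before a 2 g/kg oral glucose load. Blood glucose followed to 90 min. Value is the % reduction in blood glucose AUC.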

[12] = Oral bioavailability in rat at 5 mg/kg; format: ADME, organism-based; conditions: in vivo
Method in brief: (§2)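 Rats dosed at 2 mg/kg IV in 5% DMSO:95% hydroxypropyl beta cyclodextrin, and at 5 mg/kg orally as a 0.1% pluronic F127 suspension, both at 5 mL/kg.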

[13] = AUC in rat at 2 mg/kg, iv and 5 mg/kg, po; format: ADME, organism-based; conditions: plasma; method in brief: as §2
[14] = Half life in rat at 5 mg/kg, po; format: ADME, organism-based; parameters: dose 5 mg/kg, route oral; conditions: in vivo; method in brief: as §2
[15] = Half life in rat at 2 mg/kg, iv; format: ADME, organism-based; parameters: dose 2 mg/kg, route intravenous; conditions: in vivo; method in brief: as §2
[16] = Plasma clearance in rat at 2 mg/kg, iv and 5 mg/kg, po; format: ADME, organism-based; method in brief: as §2
[17] = Volume of distribution at steady state in rat at 2 mg/kg, iv and 5 mg/kg, po; format: ADME, organism-based; conditions: in vivo, read-out: Vdss; method in brief: as §2
[18] = Intrinsic clearance in rat hepatocytes measured per 10^6 cells; format: ADME, cell-based, Hepatocyte; conditions: read-out: CLH
[19] = target: Voltage-gated inwardly rectifying potassium channel KCNH2 (Homo sapiens, UniProt Q12809); test: Inhibition of human ERG by IonWorks assay
[20] = target: Cytochrome P450 3A4 (Homo sapiens, UniProt P08684); test: Inhibition of CYP3A4 (unknown origin); format: ADME
[21] = target: Cytochrome P450 2D6 (Homo sapiens, UniProt P10635); test: Inhibition of CYP2D6 (unknown origin); format: ADME
[22] = target: Cytochrome P450 2C9 (Homo sapiens, UniProt P11712); test: Inhibition of CYP2C9 (unknown origin); format: ADME
[23] = target: Cytochrome P450 2C19 (Homo sapiens, UniProt P33261); test: Inhibition of CYP2C19 (unknown origin); format: ADME
[24] = Apparent permeability from basolateral to apical side in MDCK cells at 10 uM; format: ADME, cell-based, Canis lupus familiaris; conditions: dog; method in brief: as §1

Cytochrome P450 2D6, sequence (P10635 whole entry): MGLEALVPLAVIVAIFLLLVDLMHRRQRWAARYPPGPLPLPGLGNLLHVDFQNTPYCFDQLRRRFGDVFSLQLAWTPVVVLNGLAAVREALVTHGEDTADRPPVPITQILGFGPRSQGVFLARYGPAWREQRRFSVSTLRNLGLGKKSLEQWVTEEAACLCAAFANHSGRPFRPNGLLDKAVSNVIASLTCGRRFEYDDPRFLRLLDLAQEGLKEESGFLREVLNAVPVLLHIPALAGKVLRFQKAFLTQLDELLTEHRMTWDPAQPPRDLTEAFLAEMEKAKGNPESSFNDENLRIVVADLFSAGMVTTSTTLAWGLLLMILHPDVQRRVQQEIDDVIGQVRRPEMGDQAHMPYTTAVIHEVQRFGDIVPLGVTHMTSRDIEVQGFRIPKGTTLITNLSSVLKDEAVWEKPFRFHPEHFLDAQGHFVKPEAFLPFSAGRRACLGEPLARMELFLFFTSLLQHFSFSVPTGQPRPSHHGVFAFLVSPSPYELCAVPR
Cytochrome P450 2C9, sequence (P11712 whole entry): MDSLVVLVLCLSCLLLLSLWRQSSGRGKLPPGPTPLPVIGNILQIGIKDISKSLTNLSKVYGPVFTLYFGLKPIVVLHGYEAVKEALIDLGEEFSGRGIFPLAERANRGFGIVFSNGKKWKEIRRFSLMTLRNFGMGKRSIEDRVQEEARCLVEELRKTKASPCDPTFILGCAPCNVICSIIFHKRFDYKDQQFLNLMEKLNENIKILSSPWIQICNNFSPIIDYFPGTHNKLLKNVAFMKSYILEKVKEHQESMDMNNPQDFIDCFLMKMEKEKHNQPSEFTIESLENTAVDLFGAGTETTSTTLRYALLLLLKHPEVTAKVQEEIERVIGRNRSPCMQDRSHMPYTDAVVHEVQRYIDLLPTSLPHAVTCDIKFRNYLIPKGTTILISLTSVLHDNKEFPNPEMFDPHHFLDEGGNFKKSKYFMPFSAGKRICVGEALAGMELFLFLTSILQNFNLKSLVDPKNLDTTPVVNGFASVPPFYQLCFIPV
Cytochrome P450 2C19, sequence (P33261 whole entry): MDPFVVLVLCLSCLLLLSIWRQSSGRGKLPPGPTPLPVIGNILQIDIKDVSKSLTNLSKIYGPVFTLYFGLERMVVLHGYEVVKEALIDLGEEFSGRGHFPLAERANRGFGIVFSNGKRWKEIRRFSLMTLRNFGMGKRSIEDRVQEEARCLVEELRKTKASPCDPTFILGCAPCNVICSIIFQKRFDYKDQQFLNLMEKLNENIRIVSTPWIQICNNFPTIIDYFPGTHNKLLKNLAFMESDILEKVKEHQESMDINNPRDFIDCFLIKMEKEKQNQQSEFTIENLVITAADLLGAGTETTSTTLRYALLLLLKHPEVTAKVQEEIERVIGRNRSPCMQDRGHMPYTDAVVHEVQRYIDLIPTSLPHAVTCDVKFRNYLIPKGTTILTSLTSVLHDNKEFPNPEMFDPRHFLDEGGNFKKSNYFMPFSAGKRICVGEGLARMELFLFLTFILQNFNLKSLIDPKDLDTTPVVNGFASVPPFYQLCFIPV
Cytochrome P450 3A4, sequence (P08684 whole entry): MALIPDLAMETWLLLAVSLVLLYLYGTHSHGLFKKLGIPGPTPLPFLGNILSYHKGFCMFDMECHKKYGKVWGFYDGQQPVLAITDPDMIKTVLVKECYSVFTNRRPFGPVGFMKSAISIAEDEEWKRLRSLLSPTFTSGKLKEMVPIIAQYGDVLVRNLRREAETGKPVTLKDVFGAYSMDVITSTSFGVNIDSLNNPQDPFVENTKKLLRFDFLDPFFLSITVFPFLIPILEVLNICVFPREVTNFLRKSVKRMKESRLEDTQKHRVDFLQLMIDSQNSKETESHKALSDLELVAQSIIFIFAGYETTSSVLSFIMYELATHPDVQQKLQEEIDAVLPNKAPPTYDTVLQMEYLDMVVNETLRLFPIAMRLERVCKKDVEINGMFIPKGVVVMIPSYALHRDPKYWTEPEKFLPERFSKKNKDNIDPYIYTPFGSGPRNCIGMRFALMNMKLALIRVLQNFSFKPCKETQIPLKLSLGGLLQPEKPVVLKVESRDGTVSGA
Voltage-gated inwardly rectifying potassium channel KCNH2, sequence (Q12809 whole entry): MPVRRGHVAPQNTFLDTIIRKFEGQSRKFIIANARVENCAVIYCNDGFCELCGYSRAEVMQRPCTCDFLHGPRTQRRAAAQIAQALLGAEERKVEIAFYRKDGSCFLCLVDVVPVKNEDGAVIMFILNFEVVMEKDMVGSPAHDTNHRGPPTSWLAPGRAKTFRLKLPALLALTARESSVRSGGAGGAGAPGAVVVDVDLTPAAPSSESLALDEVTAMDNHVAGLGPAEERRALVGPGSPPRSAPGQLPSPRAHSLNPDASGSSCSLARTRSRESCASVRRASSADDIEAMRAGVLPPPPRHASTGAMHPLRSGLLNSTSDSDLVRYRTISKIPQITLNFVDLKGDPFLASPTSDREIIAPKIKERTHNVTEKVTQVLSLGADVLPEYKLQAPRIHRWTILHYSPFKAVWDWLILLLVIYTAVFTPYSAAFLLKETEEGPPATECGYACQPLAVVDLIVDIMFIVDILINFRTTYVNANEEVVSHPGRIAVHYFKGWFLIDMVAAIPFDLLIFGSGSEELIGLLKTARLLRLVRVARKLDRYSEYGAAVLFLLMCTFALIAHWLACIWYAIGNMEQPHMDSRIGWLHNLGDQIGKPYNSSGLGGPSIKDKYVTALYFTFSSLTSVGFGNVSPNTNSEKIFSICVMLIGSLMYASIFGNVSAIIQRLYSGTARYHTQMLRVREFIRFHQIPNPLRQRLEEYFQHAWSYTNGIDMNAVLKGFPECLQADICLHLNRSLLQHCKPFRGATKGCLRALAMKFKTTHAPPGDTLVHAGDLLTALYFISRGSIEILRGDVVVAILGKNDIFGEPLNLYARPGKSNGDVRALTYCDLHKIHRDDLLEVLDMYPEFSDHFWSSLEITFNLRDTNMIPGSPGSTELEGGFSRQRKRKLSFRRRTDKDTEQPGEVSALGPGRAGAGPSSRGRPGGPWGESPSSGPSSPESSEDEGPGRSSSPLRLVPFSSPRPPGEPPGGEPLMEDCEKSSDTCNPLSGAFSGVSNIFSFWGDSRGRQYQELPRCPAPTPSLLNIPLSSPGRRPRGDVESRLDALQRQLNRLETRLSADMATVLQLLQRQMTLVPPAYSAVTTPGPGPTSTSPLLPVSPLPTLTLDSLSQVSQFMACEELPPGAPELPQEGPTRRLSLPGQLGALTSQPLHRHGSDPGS

C[C@@H]1CN(C(=O)OC2CC(F)(F)C2(F)F)CCN1c1ncc(OCc2ccncc2C#N)cn1 (some centres not stated)
EC50 [1]: 84 nM | EC50 [2]: 6 nM | IC50 [3]: 694 nM | IC50 [4]: 6 nM

N#Cc1cnccc1COc1cnc(N2CCN(C(=O)OCC(F)(F)F)CC2)nc1
IC50 [5]: > 30000 nM | Papp A→B at 10 µM [6]: 32 ×10⁻⁶ cm/s | solubility at 24 h [7]: 3.3 µM (≈ 1.39 µg/mL) | fraction unbound [8]: 0.051 | fraction unbound [9]: 0.094 | logD at 0.5 h [10]: 3 | EC50 [1]: 698 nM | EC50 [2]: 47 nM | IC50 [3]: 4990 nM | IC50 [4]: 18 nM | Activity [11]: 21% | bioavailability [12]: 48% | AUC [13]: 4 µM·h | half-life [14]: 2.1 h | half-life [15]: 3.9 h | clearance [16]: 22 mL/min/kg | Vd [17]: 5.3 L/kg | hepatocyte CLint [18]: 12 µL/min/1e6 cells | IC50 [19]: 10000 nM | IC50 [20]: > 30000 nM | IC50 [21]: > 30000 nM | IC50 [22]: > 30000 nM | IC50 [23]: > 30000 nM

CC(C)(C)OC(=O)N1C2CCC1CN(c1ncc(OCc3ccncc3C#N)cn1)C2
EC50 [2]: 4 nM | IC50 [3]: 9 nM | IC50 [4]: 1 nM

CC(C)(C)OC(=O)N1CC2CCC(C1)N2c1ncc(OCc2ccc(S(C)(=O)=O)cc2)cn1
EC50 [2]: 79 nM | IC50 [3]: 72 nM | IC50 [4]: 92 nM

N#Cc1cnccc1COc1cnc(N2CC3CCC(C2)N3C(=O)OCC(F)(F)F)nc1
IC50 [5]: > 30000 nM | Papp A→B at 10 µM [6]: 25 ×10⁻⁶ cm/s | solubility at 24 h [7]: 3.8 µM (≈ 1.7 µg/mL) | fraction unbound [8]: 0.065 | fraction unbound [9]: 0.096 | logD at 0.5 h [10]: 3 | EC50 [1]: 20 nM | EC50 [2]: 9 nM | IC50 [3]: 104 nM | IC50 [4]: 8 nM | Activity [11]: 6% | bioavailability [12]: 17% | AUC [13]: 2.1 µM·h | half-life [14]: 2.6 h | half-life [15]: 1.7 h | clearance [16]: 11 mL/min/kg | Vd [17]: 1 L/kg | hepatocyte CLint [18]: 13 µL/min/1e6 cells | Papp B→A at 10 µM [24]: 20 ×10⁻⁶ cm/s | IC50 [20]: > 30000 nM | IC50 [21]: > 30000 nM | IC50 [22]: > 30000 nM | IC50 [23]: > 30000 nM

C[C@@H]1CN(C(=O)OCC(F)(F)F)CCN1c1ncc(OCc2ccncc2C#N)cn1
Papp A→B at 10 µM [6]: 19 ×10⁻⁶ cm/s | logD at 0.5 h [10]: 3 | Activity [11]: 10% | bioavailability [12]: 27% | AUC [13]: 3.2 µM·h | half-life [14]: 2.2 h | half-life [15]: 1.4 h | clearance [16]: 14 mL/min/kg | Vd [17]: 1.1 L/kg | hepatocyte CLint [18]: 27 µL/min/1e6 cells | Papp B→A at 10 µM [24]: 10 ×10⁻⁶ cm/s

CC(C)(C)OC(=O)N1C2CCC1CN(c1ncc(OCc3ccc(S(C)(=O)=O)cc3)cn1)C2
EC50 [2]: 11 nM | IC50 [3]: 5 nM | IC50 [4]: 3 nM

N#Cc1cnccc1COc1cnc(N2CCN(C(=O)OC3CC(F)(F)C3(F)F)CC2)nc1 (configuration not stated)
EC50 [1]: 252 nM | EC50 [2]: 20 nM | IC50 [3]: 758 nM | IC50 [4]: 25 nM | Activity [11]: 30%

CC(C)c1nc(N2C3CCC2CN(c2ncc(OCc4ccncc4C#N)cn2)C3)no1
EC50 [1]: 45 nM | EC50 [2]: 11 nM | IC50 [3]: 122 nM | IC50 [4]: 4 nM

CC(C)c1nc(N2CCN(c3ncc(OCc4ccncc4C#N)cn3)CC2)no1
EC50 [1]: 242 nM | EC50 [2]: 19 nM | IC50 [3]: 2720 nM | IC50 [4]: 12 nM

N#Cc1cnccc1COc1cnc(N2CC3CCC(C2)N3C(=O)OC2CC(F)(F)C2(F)F)nc1 (configuration not stated)
EC50 [2]: 7 nM | IC50 [3]: 65 nM | IC50 [4]: 9 nM | Activity [11]: 3%
